Non-standard residues stand in square brackets, D forms with d. Residues, ends and D or L forms follow the SMILES beside them. *: point of attachment. Phe(4-NH2) = Nc1ccc(C[C@H](N)C(=O)O)cc1; Tic = O=C(O)[C@@H]1Cc2ccccc2CN1; BrAc = O=C(CBr)*
Tests used:
[1] = target: T1, Delta-type opioid receptor (Mus musculus, UniProt P32300); test: Binding affinity towards Opioid receptor delta 1
Summary of the method: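 Competition binding against [³H]DPDPE on membranes of CHO cells stably transfected with cloned δ opioid receptors, under standard (equilibrium) conditions. The IC₅₀ is displacement of radioligand, averaged over 3–7 independent determinations ± SEM.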

Mu-type opioid receptor = Mu-type opioid receptor (Rattus norvegicus, UniProt P33535); test: Inhibitory activity against Opioid receptor mu 1 using [3H]DAMGO
Chain of Mu-type opioid receptor (P33535 whole entry): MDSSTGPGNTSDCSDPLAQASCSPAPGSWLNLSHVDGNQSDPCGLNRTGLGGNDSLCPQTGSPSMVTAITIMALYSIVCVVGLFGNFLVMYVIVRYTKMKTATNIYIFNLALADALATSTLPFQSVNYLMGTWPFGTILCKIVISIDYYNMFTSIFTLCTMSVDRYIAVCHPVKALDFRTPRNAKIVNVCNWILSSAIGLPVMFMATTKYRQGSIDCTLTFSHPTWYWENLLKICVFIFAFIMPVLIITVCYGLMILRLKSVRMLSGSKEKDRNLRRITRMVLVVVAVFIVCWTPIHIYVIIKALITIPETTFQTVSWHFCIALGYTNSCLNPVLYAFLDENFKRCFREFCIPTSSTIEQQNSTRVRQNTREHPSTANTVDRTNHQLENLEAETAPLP

[2] = target: T1, Delta-type opioid receptor; test: Inhibitory activity against Opioid receptor delta 1 using [3H]DPDPE
Summary of the method: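 Competition binding on membranes of CHO cells stably transfected with cloned δ opioid receptors, using [³H]DPDPE as radioligand under standard (equilibrium) conditions. IC50 is the mean ± SEM of 3–7 independent determinations.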

[3] = target: Delta-type opioid receptor (Mus musculus) (UniProt P32300); test: Inhibition of cyclic adenosine 3',5'-monophosphate (cAMP) formation by recombinant Opioid receptor delta 1 in adenylyl cyclase assay; format: functional; details: concentration not given here
Chain of Delta-type opioid receptor (Mus musculus) (P32300 whole entry): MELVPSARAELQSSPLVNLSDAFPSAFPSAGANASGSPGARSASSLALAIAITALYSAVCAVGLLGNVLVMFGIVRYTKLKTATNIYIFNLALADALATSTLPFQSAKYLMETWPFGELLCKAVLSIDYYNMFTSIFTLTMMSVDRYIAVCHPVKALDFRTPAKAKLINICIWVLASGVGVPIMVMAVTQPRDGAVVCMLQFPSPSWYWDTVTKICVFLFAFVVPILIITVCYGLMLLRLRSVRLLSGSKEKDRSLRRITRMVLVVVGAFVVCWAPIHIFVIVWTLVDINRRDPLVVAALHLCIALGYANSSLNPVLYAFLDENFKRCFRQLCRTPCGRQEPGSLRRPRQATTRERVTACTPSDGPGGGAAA

[4] = target: Kappa-type opioid receptor (Cavia porcellus, UniProt P41144); test: Inhibitory activity against Opioid receptor kappa 1 using [3H]diprenorphine
Chain of Kappa-type opioid receptor (P41144 whole entry): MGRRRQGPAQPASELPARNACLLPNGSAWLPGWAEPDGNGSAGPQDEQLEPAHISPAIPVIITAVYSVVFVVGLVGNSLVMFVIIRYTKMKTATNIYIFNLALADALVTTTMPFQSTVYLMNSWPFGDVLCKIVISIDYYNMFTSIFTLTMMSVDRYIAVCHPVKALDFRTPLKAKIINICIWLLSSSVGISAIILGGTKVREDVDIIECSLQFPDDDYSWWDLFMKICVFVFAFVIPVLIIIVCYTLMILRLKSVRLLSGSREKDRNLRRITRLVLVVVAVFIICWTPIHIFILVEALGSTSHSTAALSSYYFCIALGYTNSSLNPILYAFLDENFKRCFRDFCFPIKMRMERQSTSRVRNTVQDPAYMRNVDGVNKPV

T1 sequence (P32300 whole entry): as the sequence (P32300 whole entry) above

Structure (SMILES) | Ki [1] [nM] | IC50 (Mu-type opioid receptor) [nM] | IC50 [2] [nM] | inhibition [3] [%] | IC50 [4] [nM]
N[C@@H](Cc1ccc(O)cc1)C(=O)N1Cc2ccccc2C[C@H]1C(=O)N[C@@H](Cc1ccccc1)C(=O)N[C@@H](Cc1ccccc1)C(=O)O (H-Y[Tic]FF-OH) | 1.22 | 10000 | 14.1 |  | 
N[C@@H](Cc1ccc(O)cc1)C(=O)N1Cc2ccccc2C[C@H]1C(=O)N[C@@H](Cc1ccccc1)C(=O)N[C@@H](Cc1ccc(NC(=O)CBr)cc1)C(=O)O (H-Y[Tic]F[Phe(4-NH2)](BrAc)-OH) |  | > 5390 | 5.4 | 65 | > 10000
Nc1ccc(C[C@H](NC(=O)[C@H](Cc2ccccc2)NC(=O)[C@@H]2Cc3ccccc3CN2C(=O)[C@@H](N)Cc2ccc(O)cc2)C(=O)O)cc1 (H-Y[Tic]F[Phe(4-NH2)]-OH) |  | > 10000 | 19.9 |  | > 10000
N[C@@H](Cc1ccc(O)cc1)C(=O)N1Cc2ccccc2C[C@H]1C(=O)N[C@@H](Cc1ccc(NC(=O)CBr)cc1)C(=O)N[C@@H](Cc1ccccc1)C(=O)O (H-Y[Tic][Phe(4-NH2)](BrAc)F-OH) |  | > 10000 | 65 |  | 
Nc1ccc(C[C@H](NC(=O)[C@@H]2Cc3ccccc3CN2C(=O)[C@@H](N)Cc2ccc(O)cc2)C(=O)N[C@@H](Cc2ccccc2)C(=O)O)cc1 (H-Y[Tic][Phe(4-NH2)]F-OH) |  | > 10000 | 36.2 |  | 
